Reference: ChEMBL document CHEMBL1124344, “5-Piperazinylalkyl-2(3H)-oxazolones with neuroleptic activity” (J Med Chem, 1989)

Columns and labels:
Mus musculus [1] = experiment: Inhibition of amphetamine-induced hypermobility in mice following p.o. administration.; format: functional; details: po
In short: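 Compounds were given orally to male mice (gum arabic suspension, 10 mL/kg, fasted) in groups of five. Amphetamine 4 mg/kg ip followed 30 min later. After another 10 min, motility was recorded for 15 min with a photocell actophotometer. ED50, by probit analysis, is the dose giving 50% reduction against controls.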

[2] = Lethal dose in mice (LD50) following i.p. dosing; format: toxicity, organism-based; details: mouse, in vivo, ip
In short: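 Acute toxicity tested in mice by the intraperitoneal route. LD50 is the dose killing 50% of treated mice, computed by Finney probit analysis; values are approximate.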

Rattus norvegicus [3] = experiment: Activity to evoke catalepsy in rats, by administering perorally at a dose of 50 mg/kg; format: functional; details: route oral
In short: (§1)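 Rats fasted overnight and given oral doses in arabic gum suspension (10 mL/kg), 1 h before screening or 1 and 5 h before profile testing. Forelegs placed on a horizontal bar 7 cm high, three times at 5-min intervals. Immobility of at least 15 s counts as catalepsy. ED50 is the dose giving catalepsy in 50% of rats, by probit analysis. Parenthetical entries give the maximal dose and percent activity.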

Rattus norvegicus [4] = experiment: Antagonistic activity against apomorphine-induced stereotypy in rats, by administering perorally at a dose of 50 mg/kg; format: functional; details: route oral
In short: (§2)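 Male rats fasted overnight and given oral doses in arabic gum suspension (10 mL/kg) 1 h, or 1 and 5 h, before challenge. Apomorphine 3 mg/kg iv, with stereotypy observed 20 min later. ED50 is the dose inhibiting stereotypy in 50% of rats, per Janssen's method. Parenthetical entries give the maximal dose and percent activity.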

Mus musculus [5] = experiment: Inhibition of spontaneous motor activity in mice, by administering perorally; format: functional; details: po
In short: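 Mice in groups of five were dosed orally with gum arabic suspensions at 10 mL/kg after an overnight fast, with a vehicle control group. Locomotion was counted for 10 min in a photocell activity cage, in at least two groups per dose. ED50, by probit analysis, is the dose giving 50% inhibition against controls.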

Rattus norvegicus [6] = experiment: Activity to evoke catalepsy in rats, by administering perorally at a dose of 70 mg/kg; format: functional; details: route oral; in short: as §1
Rattus norvegicus [7] = experiment: Antagonistic activity against apomorphine-induced stereotypy in rats, by administering perorally; format: functional; details: po; in short: as §2
Rattus norvegicus [8] = experiment: Antagonistic activity against apomorphine-induced stereotypy in rats, by administering perorally at a dose of 100 mg/kg; format: functional; details: route oral; in short: as §2
Mus musculus [9] = experiment: Antagonistic activity against amphetamine-induced Hypermobility in mice, by administering perorally at a dose of 100 mg/kg; format: functional; details: route oral
In short: (§3)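 Male mice in groups of five, fasted overnight, given oral drug in arabic gum suspension (10 mL/kg) 1 or 5 h ahead. Amphetamine 4 mg/kg ip given 30 min after drug. Ten minutes later locomotion is recorded for 15 min in a photocell actophotometer. ED50 is 50% reduction versus control hypermotility, by probit analysis. Parenthetical entries give the maximal dose and percent activity.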

Rattus norvegicus [10] = experiment: Activity to evoke catalepsy in rats, by administering perorally at a dose of 100 mg/kg; format: functional; details: route oral, read-out: Inhibition; in short: as §1
Mus musculus [11] = experiment: Inhibition of spontaneous motor activity in mice, by administering perorally at a dose of 100 mg/kg; format: functional; details: route oral
In short: (§4)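 Mice fasted overnight, then dosed orally with compound (weighed as base) suspended in arabic gum, 10 mL/kg, with vehicle controls; 1 h pretreatment for screening tests, 1 or 5 h for others. Groups of five; locomotor activity counted 10 min in photocell activity cage, at least two groups per dose. ED50 = dose giving 50% inhibition versus controls, by probit analysis.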

Rattus norvegicus [12] = experiment: Activity to evoke catalepsy in rats, by administering perorally; format: functional; details: po; in short: as §1
Rattus norvegicus [13] = experiment: Activity to evoke catalepsy in rats, by administering perorally at a dose of 20 mg/kg; format: functional; details: route oral, read-out: Inhibition; in short: as §1
Mus musculus [14] = experiment: Inhibition of spontaneous motor activity in mice, by administering perorally at a dose of 20 mg/kg; format: functional; details: route oral; in short: as §4
Mus musculus [15] = experiment: Antagonistic activity against amphetamine-induced Hypermobility in mice, by administering perorally at a dose of 20 mg/kg; format: functional; details: route oral; in short: as §3
Rattus norvegicus [16] = experiment: Antagonistic activity against apomorphine-induced stereotypy in rats, by administering perorally at a dose of 20 mg/kg; format: functional; details: route oral; in short: as §2
Mus musculus [17] = experiment: Antagonistic activity against amphetamine-induced Hypermobility in mice, by administering perorally at a dose of 70 mg/kg; format: functional; details: route oral; in short: as §3
Mus musculus [18] = experiment: Inhibition of spontaneous motor activity in mice, by administering perorally at a dose of 70 mg/kg; format: functional; details: route oral; in short: as §4

| SMILES | ED50 (Mus musculus [1]) [mg/kg] | LD50 [2] [mg/kg] | ED50 (Mus musculus [5]) [mg/kg] | ED50 (Rattus norvegicus [7]) [mg/kg] | inhibition in vivo at 100 mg/kg (Rattus norvegicus [8]) [%] | percent of rats showing catalepsy at 100 mg/kg (Rattus norvegicus [10]) [%] | other results |
| --- | --- | --- | --- | --- | --- | --- | --- |
| COc1cccc(N2CCN(CCc3oc(O)nc3-c3ccc(F)cc3)CC2)c1 | 7.6 | 500 | 10.8 | – | – | – | inhibition in vivo at 50 mg/kg (Rattus norvegicus [3]): 30%; inhibition in vivo at 50 mg/kg (Rattus norvegicus [4]): 0% |
| CCN(CC)CCn1c(-c2ccc(F)cc2)c(CCN2CCN(c3ccccc3)CC2)oc1=O | – | 350 | 60 | 35 | – | – | inhibition in vivo at 70 mg/kg (Rattus norvegicus [6]): 0% |
| Oc1nc(-c2ccc(F)cc2)c(CCN2CCN(c3ccc(Cl)c(Cl)c3)CC2)o1 | – | 1000 | – | – | 0 | 0 | inhibition in vivo at 100 mg/kg (Mus musculus [9]): 62%; inhibition in vivo at 100 mg/kg (Mus musculus [11]): 21% |
| Oc1nc(-c2ccc(Cl)cc2)c(CN2CCN(c3ccccc3)CC2)o1 | – | > 1000 | – | – | 0 | 0 | inhibition in vivo at 100 mg/kg (Mus musculus [9]): 0%; inhibition in vivo at 100 mg/kg (Mus musculus [11]): 15% |
| Oc1nc(-c2ccc(F)cc2)c(CCN2CCN(c3ccccc3Cl)CC2)o1 | 15 | > 1000 | 14.2 | – | 0 | 30 | – |
| Oc1nc(-c2ccc(Cl)cc2)c(CCN2CCN(c3ccccn3)CC2)o1 | 14.3 | 375 | 14.1 | – | – | – | ED50 (Rattus norvegicus [12]): 47 mg/kg; inhibition in vivo at 50 mg/kg (Rattus norvegicus [4]): 0% |
| Oc1nc(-c2ccccc2)c(CCN2CCN(c3ccccc3)CC2)o1 | 51 | > 1000 | 60 | 200 | – | – | ED50 (Rattus norvegicus [12]): 63 mg/kg |
| Cc1cccc(N2CCN(CCc3oc(O)nc3-c3ccc(F)cc3)CC2)c1 | 7.3 | > 1000 | 13.4 | – | – | – | inhibition in vivo at 50 mg/kg (Rattus norvegicus [3]): 0%; inhibition in vivo at 50 mg/kg (Rattus norvegicus [4]): 0% |
| CNC(=O)n1c(-c2ccc(F)cc2)c(CCN2CCN(c3ccccc3)CC2)oc1=O | 9.9 | 750 | 16.5 | – | – | 0 | – |
| COc1ccccc1N1CCN(CCc2oc(=O)n(C(C)=O)c2-c2ccc(F)cc2)CC1 | 3.5 | 190 | 4.3 | 14.5 | – | – | ED50 (Rattus norvegicus [12]): 30 mg/kg |
| CC(=O)n1c(-c2ccc(F)cc2)c(CCN2CCN(c3ccccc3)CC2)oc1=O | 4.7 | 350 | 2.7 | 44 | – | – | ED50 (Rattus norvegicus [12]): 30.5 mg/kg |
| Oc1nc(-c2ccc(F)cc2)c(CCN2CCN(c3cc(Cl)c(Cl)cc3Cl)CC2)o1 | – | 750 | – | – | – | – | percent of rats showing catalepsy at 20 mg/kg (Rattus norvegicus [13]): 0%; inhibition in vivo at 20 mg/kg (Mus musculus [14]): 0%; inhibition in vivo at 20 mg/kg (Mus musculus [15]): 0%; inhibition in vivo at 20 mg/kg (Rattus norvegicus [16]): 0% |
| Oc1nc(-c2ccc(F)cc2)c(CCN2CCN(c3cc(Cl)c(Cl)c(Cl)c3)CC2)o1 | – | > 1000 | – | – | 0 | 0 | inhibition in vivo at 100 mg/kg (Mus musculus [9]): 0%; inhibition in vivo at 100 mg/kg (Mus musculus [11]): 0% |
| COc1ccc(-c2nc(O)oc2CCN2CCN(c3ccccc3)CC2)cc1 | – | 350 | – | 47 | – | – | inhibition in vivo at 70 mg/kg (Mus musculus [17]): 27%; inhibition in vivo at 70 mg/kg (Mus musculus [18]): 26%; inhibition in vivo at 70 mg/kg (Rattus norvegicus [6]): 0% |
| Cc1ccc(-c2nc(O)oc2CCN2CCN(c3ccccc3)CC2)cc1 | 2 | 400 | 6.4 | – | 0 | 0 | – |
